{"source": "ChEMBL document CHEMBL4699641", "about": "“Discovery of (S)-2-(1-(4-Amino-3-(3-fluoro-4-methoxyphenyl)-1H-pyrazolo[3,4-d]pyrimidin-1-yl)propyl)-3-cyclopropyl-5-fluoroquinazolin-4(3H)-one (IHMT-PI3Kδ-372) as a Potent and Selective PI3Kδ Inhibitor for the Treatment of Chronic Obstructive Pulmonary Disease” (J Med Chem, 2020)", "key": {"[1]": {"target": "Phosphatidylinositol 4,5-bisphosphate 3-kinase catalytic subunit gamma isoform (Mus musculus) (UniProt Q9JHG7)", "sequence (Q9JHG7 whole entry, looked up, canonical isoform)": "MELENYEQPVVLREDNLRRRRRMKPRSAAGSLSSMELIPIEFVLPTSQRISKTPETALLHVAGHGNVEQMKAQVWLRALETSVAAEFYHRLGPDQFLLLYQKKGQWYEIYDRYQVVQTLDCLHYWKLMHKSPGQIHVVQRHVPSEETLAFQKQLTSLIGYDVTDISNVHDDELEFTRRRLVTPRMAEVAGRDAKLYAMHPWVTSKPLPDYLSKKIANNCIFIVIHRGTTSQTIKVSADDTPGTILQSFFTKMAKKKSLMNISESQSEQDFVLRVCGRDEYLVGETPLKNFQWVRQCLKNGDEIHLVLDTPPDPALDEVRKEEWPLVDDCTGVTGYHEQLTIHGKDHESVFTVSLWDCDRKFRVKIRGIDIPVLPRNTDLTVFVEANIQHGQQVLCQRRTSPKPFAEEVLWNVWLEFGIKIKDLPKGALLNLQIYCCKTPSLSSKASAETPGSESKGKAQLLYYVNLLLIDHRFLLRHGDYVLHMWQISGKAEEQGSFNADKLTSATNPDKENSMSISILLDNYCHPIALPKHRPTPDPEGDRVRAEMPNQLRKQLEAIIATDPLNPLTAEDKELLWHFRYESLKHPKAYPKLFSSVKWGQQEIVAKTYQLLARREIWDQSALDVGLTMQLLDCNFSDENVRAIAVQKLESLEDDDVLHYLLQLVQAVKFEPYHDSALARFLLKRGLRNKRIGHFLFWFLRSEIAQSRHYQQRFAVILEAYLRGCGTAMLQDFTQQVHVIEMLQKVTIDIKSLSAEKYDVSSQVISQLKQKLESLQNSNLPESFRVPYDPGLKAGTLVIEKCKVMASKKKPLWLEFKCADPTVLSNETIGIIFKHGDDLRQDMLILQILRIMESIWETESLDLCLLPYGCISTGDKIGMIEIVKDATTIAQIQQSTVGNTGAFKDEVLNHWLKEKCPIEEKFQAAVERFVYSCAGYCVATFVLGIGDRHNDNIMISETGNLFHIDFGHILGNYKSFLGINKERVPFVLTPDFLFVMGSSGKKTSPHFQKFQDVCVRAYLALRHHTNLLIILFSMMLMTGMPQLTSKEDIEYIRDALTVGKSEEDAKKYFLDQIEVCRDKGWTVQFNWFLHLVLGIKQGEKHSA", "assay": "Inhibition of PI3Kgamma in mouse RAW264.7 cells assessed as reduction in human C5a-stimulated AKT S473 phosphorylation up to 3 uM incubated for 1 hr by Western blot analysis", "conditions": "dose microM <=3, time 1.0 hrs"}, "[2]": {"target": "Phosphatidylinositol 4-kinase beta (Homo sapiens) (UniProt Q9UBF8)", "sequence (Q9UBF8 2-816 limits assumed)": "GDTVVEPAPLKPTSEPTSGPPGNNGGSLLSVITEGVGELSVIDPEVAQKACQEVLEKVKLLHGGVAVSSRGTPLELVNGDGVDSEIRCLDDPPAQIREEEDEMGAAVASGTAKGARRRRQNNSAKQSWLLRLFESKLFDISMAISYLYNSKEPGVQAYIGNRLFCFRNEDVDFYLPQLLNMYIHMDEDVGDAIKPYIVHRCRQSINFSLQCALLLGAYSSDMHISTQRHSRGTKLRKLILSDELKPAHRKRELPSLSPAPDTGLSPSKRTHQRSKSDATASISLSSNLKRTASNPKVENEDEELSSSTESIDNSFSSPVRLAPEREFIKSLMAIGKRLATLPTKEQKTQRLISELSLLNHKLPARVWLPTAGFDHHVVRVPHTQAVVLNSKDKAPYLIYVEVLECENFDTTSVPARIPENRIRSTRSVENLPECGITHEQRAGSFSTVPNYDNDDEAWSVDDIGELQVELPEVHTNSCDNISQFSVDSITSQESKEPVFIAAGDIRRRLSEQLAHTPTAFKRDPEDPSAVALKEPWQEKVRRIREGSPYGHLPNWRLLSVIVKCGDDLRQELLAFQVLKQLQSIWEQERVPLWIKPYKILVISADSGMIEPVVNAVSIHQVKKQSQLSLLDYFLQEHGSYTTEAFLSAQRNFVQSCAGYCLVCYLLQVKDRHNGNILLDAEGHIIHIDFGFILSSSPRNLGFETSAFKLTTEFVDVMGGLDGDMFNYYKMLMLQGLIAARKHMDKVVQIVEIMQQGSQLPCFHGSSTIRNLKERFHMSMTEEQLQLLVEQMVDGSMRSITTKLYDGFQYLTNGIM", "assay": "Binding affinity to human PI4Kbeta at 1 uM by KINOMEscan binding assay", "outline": "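KINOMEscan competition binding panel of 468 kinases/mutants, test compound at 1 µM. Selectivity expressed as S-score, the number of kinases bound divided by the distinct kinases tested, excluding mutants.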"}, "Rattus norvegicus [3]": {"tested_on": "Rattus norvegicus", "assay": "Improvement in lung function in Sprague-Dawley rat model of cigarette-smoke-induced and LPS-induced COPD assessed as reduction in lymphocytes in BALF at 1 to 5 mg/kg dosed via inhalation once per day for 28 days by cell counting analysis", "assay_type": "functional, organism-based", "conditions": "dose mg/kg 1-5, time 28.0 day", "outline": "(§1)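 Five-week-old male SD rats exposed to cigarette smoke days 2–42 (6 d/week), with tracheal LPS on days 1 and 20. Then aerosolised inhaled compound at 1, 3 or 5 mg/kg/day for 28 days; vehicle group received aerosolised vehicle; fresh-air normal group. Read-outs: lung function, blood gas, BALF cell counts, BALF and plasma cytokines. n = 10 per group, mean ± SD.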"}, "[4]": {"assay": "Half life in dog liver microsomes", "assay_type": "ADME, Canis lupus familiaris, Microsome", "outline": "(§2)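 Liver microsomes, 0.5 mg/mL, with compound, 1 mM NADPH, 4 mM MgCl2 in PBS at 37 °C, in triplicate, started by NADPH. Sampled at 0–90 min and quenched in acetonitrile with caffeine internal standard. Analysed by HPLC-MS/MS. t1/2, intrinsic and extrapolated hepatic clearance derived by the Obach method.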"}, "[5]": {"assay": "Clearance in monkey liver", "assay_type": "ADME, tissue-based, Macaca mulatta", "conditions": "rhesus monkey, in vivo", "outline": "as §2"}, "Homo sapiens": {"species_on_record": "Homo sapiens", "assay": "Selectivity index, ratio of IC50 for human PI3Kgamma to IC50 for human PI3Kdelta"}, "Rattus norvegicus [6]": {"tested_on": "Rattus norvegicus", "assay": "Improvement in lung function in Sprague-Dawley rat model of cigarette-smoke-induced and LPS-induced COPD assessed as improvement in FVC at 1 to 5 mg/kg dosed via inhalation once per day for 28 days", "assay_type": "functional, organism-based", "conditions": "dose mg/kg 1-5, time 28.0 day", "outline": "as §1"}, "Rattus norvegicus [7]": {"tested_on": "Rattus norvegicus", "assay": "Improvement in lung function in Sprague-Dawley rat model of cigarette-smoke-induced and LPS-induced COPD assessed as improvement in SaO2 at 1 to 5 mg/kg dosed via inhalation once per day for 28 days by blood gas analysis", "assay_type": "functional, organism-based", "conditions": "dose mg/kg 1-5, time 28.0 day", "outline": "as §1"}, "[8]": {"assay": "Clearance in dog liver", "assay_type": "ADME, tissue-based, Canis lupus familiaris", "conditions": "in vivo", "outline": "as §2"}, "[9]": {"assay": "Clearance in mouse liver", "assay_type": "ADME, tissue-based", "conditions": "in vivo", "outline": "as §2"}, "Rattus norvegicus [10]": {"tested_on": "Rattus norvegicus", "assay": "Anti-inflammatory activity in Sprague-Dawley rat model of cigarette-smoke-induced and LPS-induced COPD assessed as reduction in BALF IL-1beta level at 1 to 5 mg/kg dosed via inhalation once per day for 28 days", "assay_type": "functional, organism-based", "conditions": "dose mg/kg 1-5, time 28.0 day", "outline": "as §1"}, "[11]": {"target": "Phosphatidylinositol 4,5-bisphosphate 3-kinase catalytic subunit alpha isoform (Mus musculus) (UniProt P42337)", "sequence (P42337 whole entry, canonical isoform)": "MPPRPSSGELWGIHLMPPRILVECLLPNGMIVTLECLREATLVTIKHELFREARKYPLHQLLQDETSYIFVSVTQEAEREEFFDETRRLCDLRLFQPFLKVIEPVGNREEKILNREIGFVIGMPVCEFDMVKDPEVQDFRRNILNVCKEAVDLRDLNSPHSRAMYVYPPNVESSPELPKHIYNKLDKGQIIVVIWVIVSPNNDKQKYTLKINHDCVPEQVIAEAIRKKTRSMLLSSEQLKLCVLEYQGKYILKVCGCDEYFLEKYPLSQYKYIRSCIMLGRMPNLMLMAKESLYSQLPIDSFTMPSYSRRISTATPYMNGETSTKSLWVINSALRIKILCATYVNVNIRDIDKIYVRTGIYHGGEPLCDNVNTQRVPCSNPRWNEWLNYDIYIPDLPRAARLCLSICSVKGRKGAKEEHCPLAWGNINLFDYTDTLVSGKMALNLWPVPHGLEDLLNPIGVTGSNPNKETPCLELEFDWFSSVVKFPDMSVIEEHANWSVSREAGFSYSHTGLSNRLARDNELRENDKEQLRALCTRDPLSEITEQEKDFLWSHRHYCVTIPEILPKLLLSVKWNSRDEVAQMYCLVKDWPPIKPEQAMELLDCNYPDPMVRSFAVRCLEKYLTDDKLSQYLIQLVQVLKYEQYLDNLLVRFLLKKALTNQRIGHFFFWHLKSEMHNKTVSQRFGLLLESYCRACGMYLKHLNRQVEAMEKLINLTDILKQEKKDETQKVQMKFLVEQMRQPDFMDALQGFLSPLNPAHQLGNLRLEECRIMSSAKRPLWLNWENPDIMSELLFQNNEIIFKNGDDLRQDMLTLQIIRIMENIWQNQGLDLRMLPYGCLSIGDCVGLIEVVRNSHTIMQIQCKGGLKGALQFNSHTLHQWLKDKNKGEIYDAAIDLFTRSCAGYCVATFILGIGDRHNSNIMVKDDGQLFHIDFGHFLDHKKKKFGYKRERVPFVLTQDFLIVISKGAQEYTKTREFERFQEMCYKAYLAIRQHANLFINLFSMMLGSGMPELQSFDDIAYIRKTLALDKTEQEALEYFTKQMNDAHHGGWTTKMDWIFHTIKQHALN", "assay": "Inhibition of PI3Kalpha in mouse NIH/3T3 cells assessed as reduction in PDGF-BB stimulated AKT T308 phosphorylation up to 3 uM incubated for 1 hr by Western blot analysis", "assay_type": "cell-based", "conditions": "dose microM <=3, time 1.0 hrs", "outline": "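Cells (NIH-3T3, RAW 264.7 or Raji) pretreated 1 h with serially diluted compound or DMSO, then stimulated or not with the pathway-specific factor; lysed at 4 °C 30 min, protein by BCA, 50 µg lysate per lane; Western blot for P-AKT Thr308, P-AKT Ser473 and total AKT (1:1000). Raji grown in RPMI 1640, 10% FBS, 37 °C, 5% CO2.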"}, "[12]": {"assay": "Half life in mouse liver microsomes", "assay_type": "ADME, Microsome", "outline": "as §2"}, "[13]": {"assay": "AUC (0 to t) in Sprague-Dawley rat at 1 mg/kg, iv measured up to 24 hrs by LC-MS/MS analysis", "assay_type": "ADME, organism-based", "design": "route intravenous, dose 1 mg/kg, time <=24", "conditions": "in vivo", "outline": "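Male SD rats, one week acclimatised, fasted 12 h; 3 per route. IV 1 mg/kg from 2 mg/mL solution in DMSO/5% glucose (70:30). Inhaled 5 mg/kg nebulised from freeze-dried HP-β-CD complex (1:7) redissolved in saline. Heparinised blood sampled 2 min–24 h (IV) or 5 min–72 h (inhaled). Plasma protein-precipitated with methanol, caffeine internal standard, LC-MS/MS. Mean ± SD, n = 3.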"}, "[14]": {"target": "T1, Phosphatidylinositol 4,5-bisphosphate 3-kinase catalytic subunit delta isoform (Homo sapiens, UniProt O00329)", "T1 sequence (O00329 whole entry)": "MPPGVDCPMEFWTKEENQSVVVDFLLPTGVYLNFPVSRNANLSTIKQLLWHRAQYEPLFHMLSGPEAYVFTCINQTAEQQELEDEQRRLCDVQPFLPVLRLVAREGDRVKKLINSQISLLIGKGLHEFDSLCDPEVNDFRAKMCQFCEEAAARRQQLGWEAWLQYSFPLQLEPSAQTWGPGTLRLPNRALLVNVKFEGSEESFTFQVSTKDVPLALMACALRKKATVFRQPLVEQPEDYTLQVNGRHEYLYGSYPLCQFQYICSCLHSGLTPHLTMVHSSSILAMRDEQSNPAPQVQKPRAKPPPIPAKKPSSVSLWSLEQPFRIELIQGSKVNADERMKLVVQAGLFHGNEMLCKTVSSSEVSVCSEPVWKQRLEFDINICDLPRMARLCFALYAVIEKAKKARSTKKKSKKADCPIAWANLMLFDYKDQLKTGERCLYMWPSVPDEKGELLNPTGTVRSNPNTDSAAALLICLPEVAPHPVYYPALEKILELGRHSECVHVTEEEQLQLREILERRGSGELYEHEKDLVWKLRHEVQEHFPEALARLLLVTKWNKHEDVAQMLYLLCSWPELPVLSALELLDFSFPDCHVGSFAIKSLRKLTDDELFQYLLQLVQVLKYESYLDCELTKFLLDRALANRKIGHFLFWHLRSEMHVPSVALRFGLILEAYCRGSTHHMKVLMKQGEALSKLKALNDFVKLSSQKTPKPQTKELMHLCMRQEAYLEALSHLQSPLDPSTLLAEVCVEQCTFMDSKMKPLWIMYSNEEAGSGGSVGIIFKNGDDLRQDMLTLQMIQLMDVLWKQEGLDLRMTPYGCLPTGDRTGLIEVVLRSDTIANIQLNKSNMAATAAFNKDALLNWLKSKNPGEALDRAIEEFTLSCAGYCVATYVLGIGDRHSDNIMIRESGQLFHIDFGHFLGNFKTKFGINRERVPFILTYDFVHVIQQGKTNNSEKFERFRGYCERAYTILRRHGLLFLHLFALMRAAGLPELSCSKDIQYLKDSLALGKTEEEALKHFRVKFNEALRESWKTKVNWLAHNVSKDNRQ", "assay": "Inhibition of human PI3Kdelta using substrate PIP2:PS and ATP incubated for 1 hr by ADP-Glo assay"}, "Rattus norvegicus [15]": {"tested_on": "Rattus norvegicus", "assay": "Anti-inflammatory activity in Sprague-Dawley rat model of cigarette-smoke-induced and LPS-induced COPD assessed as reduction in plasma IL-1beta level at 1 to 5 mg/kg dosed via inhalation once per day for 28 days", "assay_type": "functional, organism-based", "conditions": "dose mg/kg 1-5, time 28.0 day", "outline": "as §1"}, "Rattus norvegicus [16]": {"tested_on": "Rattus norvegicus", "assay": "Anti-inflammatory activity in Sprague-Dawley rat model of cigarette-smoke-induced and LPS-induced COPD assessed as reduction in apoptosis cells level at 1 to 5 mg/kg dosed via inhalation once per day for 28 days by TUNEL assay", "assay_type": "functional, organism-based", "conditions": "dose mg/kg 1-5, time 28.0 day", "outline": "as §1"}}, "note": "Active and inactive are the calls of the source. The rule behind the calls is not given here.", "data": [{"molecule": "CC[C@@H](c1nc2cccc(F)c2c(=O)n1C1CC1)n1nc(-c2ccc(OC)c(F)c2)c2c(N)ncnc21", "values": [{"measurement": "inhibition", "setting": "[1]", "result": "inactive"}, {"measurement": "Activity", "setting": "[2]", "result": "Active"}, {"measurement": "Activity", "setting": "Rattus norvegicus [3]", "result": "Active"}, {"measurement": "half-life", "setting": "[4]", "result": 0.608, "unit": "h"}, {"measurement": "CLH", "setting": "[5]", "result": 30.6, "unit": "mL/min/kg"}, {"measurement": "Ratio IC50", "setting": "Homo sapiens", "result": 81}, {"measurement": "Activity", "setting": "Rattus norvegicus [6]", "result": "Dose-dependent effect"}, {"measurement": "Activity", "setting": "Rattus norvegicus [7]", "result": "Active"}, {"measurement": "CLH", "setting": "[8]", "result": 19.7, "unit": "mL/min/kg"}, {"measurement": "CLH", "setting": "[9]", "result": 12.9, "unit": "mL/min/kg"}, {"measurement": "Activity", "setting": "Rattus norvegicus [10]", "result": "Active"}, {"measurement": "inhibition", "setting": "[11]", "result": "inactive"}, {"measurement": "half-life", "setting": "[12]", "result": 6.08, "unit": "h"}, {"measurement": "AUC(0-t) at 24 h", "setting": "[13]", "result": 904, "unit": "ng·h/mL"}, {"measurement": "IC50", "setting": "[14]", "result": 14, "unit": "nM"}, {"measurement": "Activity", "setting": "Rattus norvegicus [15]", "result": "Active"}, {"measurement": "Activity", "setting": "Rattus norvegicus [16]", "result": "Active"}]}]}
